Reference: ChEMBL document CHEMBL5303300, “EUbOPEN Chemogenomics Library - Multiplex” (2023)
Where “and” joins values, the source holds several entries; their conditions need not be identical. Equal values may be shown once.

Test system: Fibroblast
Assay: Multiplex assay against human fibroblast
Assay type: toxicity, cell-based
Conditions: number of replicates 2
Summary of the method: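 At seeding, live cells were stained with Hoechst33342, BioTracker Green Microtubule Cytoskeleton Dye, MitoTracker Red and Annexin V Alexa Fluor 680. After compound addition they were imaged on a CQ1 microscope at 37°C and 5% CO2, and CellPathfinder machine-learning gating sorted them into Hoechst high-intensity objects or normal cells, with normal cells further split into healthy, pyknosed or fragmented nuclei and pyknosed cells into mitotic or apoptotic. Tubulin, mitochondrial-mass and membrane-permeability phenotypes are given as per cents of cells with healthy nuclei.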

[1] = 12 h, 1 µM, compound concentration 1 uM
[2] = 12 h, 10 µM, compound concentration 10 uM
[3] = 24 h, 1 µM, compound concentration 1 uM
[4] = 24 h, 10 µM, compound concentration 10 uM
[5] = 48 h, 1 µM, compound concentration 1 uM
[6] = 48 h, 10 µM, compound concentration 10 uM

O=C(Nc1ccnc(NC(=O)C2CC2)c1)c1c(Cl)cccc1Cl
Population Apoptotic (%) [1]: 47% and 27% | Population Fragmented Nuclei (%) [1]: 6% and 9% | Population Healthy Nuclei (%) [1]: 65% and 67% | Population Hoechst High Intensity Objects (%) [1]: 0% | Population Membrane Permeable-Phenotype (%) [1]: 5% and 7% | Population Mitochondria Different-Phenotype (%) [1]: 0% | Population Mitotic Cells (%) [1]: 52% and 72% | Population Normal (%) [1]: 100% | Population Pyknosed Nuclei (%) [1]: 27% and 23% | Population Tubulin-Different-Phenotype (%) [1]: 9% and 6% | Total Cell Count [1]: 145 and 189 | Population Apoptotic (%) [2]: 55% and 72% | Population Fragmented Nuclei (%) [2]: 9% and 14% | Population Healthy Nuclei (%) [2]: 78% and 77% | Population Hoechst High Intensity Objects (%) [2]: 0% | Population Membrane Permeable-Phenotype (%) [2]: 2% | Population Mitochondria Different-Phenotype (%) [2]: 0% | Population Mitotic Cells (%) [2]: 44% and 27% | Population Normal (%) [2]: 100% | Population Pyknosed Nuclei (%) [2]: 11% and 8% | Population Tubulin-Different-Phenotype (%) [2]: 7% and 6% | Total Cell Count [2]: 244 and 215 | Population Apoptotic (%) [3]: 60% and 48% | Population Fragmented Nuclei (%) [3]: 13% and 7% | Population Healthy Nuclei (%) [3]: 60% and 70% | Population Hoechst High Intensity Objects (%) [3]: 0% | Population Membrane Permeable-Phenotype (%) [3]: 7% | Population Mitochondria Different-Phenotype (%) [3]: 1% and 0% | Population Mitotic Cells (%) [3]: 40% and 51% | Population Normal (%) [3]: 100% | Population Pyknosed Nuclei (%) [3]: 26% and 21% | Population Tubulin-Different-Phenotype (%) [3]: 14% and 9% | Total Cell Count [3]: 150 and 188 | Population Apoptotic (%) [4]: 59% and 70% | Population Fragmented Nuclei (%) [4]: 8% and 17% | Population Healthy Nuclei (%) [4]: 82% and 74% | Population Hoechst High Intensity Objects (%) [4]: 0% | Population Membrane Permeable-Phenotype (%) [4]: 2% and 3% | Population Mitochondria Different-Phenotype (%) [4]: 0% | Population Mitotic Cells (%) [4]: 40% and 29% | Population Normal (%) [4]: 99% | Population Pyknosed Nuclei (%) [4]: 9% and 8% | Population Tubulin-Different-Phenotype (%) [4]: 4% and 8% | Total Cell Count [4]: 232 and 213 | Population Apoptotic (%) [5]: 67% and 60% | Population Fragmented Nuclei (%) [5]: 17% and 16% | Population Healthy Nuclei (%) [5]: 53% and 65% | Population Hoechst High Intensity Objects (%) [5]: 0% | Population Membrane Permeable-Phenotype (%) [5]: 4% and 6% | Population Mitochondria Different-Phenotype (%) [5]: 0% | Population Mitotic Cells (%) [5]: 32% and 40% | Population Normal (%) [5]: 99% and 100% | Population Pyknosed Nuclei (%) [5]: 28% and 17% | Total Cell Count [5]: 170 and 199 | Population Apoptotic (%) [6]: 56% and 44% | Population Fragmented Nuclei (%) [6]: 9% and 24% | Population Healthy Nuclei (%) [6]: 81% and 71% | Population Hoechst High Intensity Objects (%) [6]: 0% | Population Membrane Permeable-Phenotype (%) [6]: 2% and 1% | Population Mitochondria Different-Phenotype (%) [6]: 0% | Population Mitotic Cells (%) [6]: 43% and 55% | Population Normal (%) [6]: 100% | Population Pyknosed Nuclei (%) [6]: 9% and 3% | Population Tubulin-Different-Phenotype (%) [6]: 10% and 8% | Total Cell Count [6]: 239 and 229
